Sampled rows, rich in hits. Any-hit rate of the full collection: about 9.5%.
M1 agonist = agonists of M1 muscarinic receptor; CHO-M1 cells, Fluo-4 calcium fluorescence, agonist mode; hits give high values; B-score at 10 µM; 3% of 64,000 active; AID 626;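 active = fluorescence rise, raw or as B-score row- and column-corrected plate score, outside the 99.7% band of its plate's samples, either direction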
D1 mod = allosterically modulates the human D1 dopamine receptor; P21728; HEK293 D1, CRE-luciferase, dopamine EC30 potentiation; actives deviate in either direction; B-score at 10 µM; 5.9% of 58,000 active; AID 641;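 active = luminescence count or its row- and column-corrected plate score outside the 99.7% band of the plate's sample wells, on either side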
M1 antagonist = antagonists of rat M1 muscarinic receptor; P08482; CHO-M1 cells, Fluo-4 calcium, ACh EC80 antagonist mode; hits give low values; B-score at 10 µM; 3.4% of 64,000 active; AID 628;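 active = calcium fluorescence response, raw or row-and-column corrected B-score, differing from the plate sample mean either way at a set confidence level, mostly lower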
Target sequence (P08482 whole entry, looked up): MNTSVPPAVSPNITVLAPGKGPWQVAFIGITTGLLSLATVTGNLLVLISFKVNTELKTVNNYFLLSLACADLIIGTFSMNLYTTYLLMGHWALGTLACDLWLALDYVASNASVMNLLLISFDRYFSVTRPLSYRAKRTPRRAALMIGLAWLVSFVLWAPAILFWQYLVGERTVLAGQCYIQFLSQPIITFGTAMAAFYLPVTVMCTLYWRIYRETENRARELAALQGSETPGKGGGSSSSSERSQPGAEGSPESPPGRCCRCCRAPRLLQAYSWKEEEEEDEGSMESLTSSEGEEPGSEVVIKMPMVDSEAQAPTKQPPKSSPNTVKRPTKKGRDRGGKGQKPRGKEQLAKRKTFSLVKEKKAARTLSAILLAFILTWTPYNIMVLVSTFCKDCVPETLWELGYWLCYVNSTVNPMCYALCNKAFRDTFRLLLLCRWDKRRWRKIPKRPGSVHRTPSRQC
HEK293 NFkB inh = lowers PMA/ionomycin-induced NF-kB signal in HEK293 cells; inhibition, % at 3 µM; HEK-293 NF-kB luciferase reporter, luminescence; 0.21% of 62,000 active;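 active = inhibition above the mean of all tested compounds plus 3 SD, cut at about 40% in these data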;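 also: 0% = stimulated DMSO wells and 100% = 10 µM reference inhibitor 5653914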
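Signal: luciferase luminescence; Material: HEK-293 cells with stable firefly luciferase reporter driven by four HIV NF-kB elements; Probe or stimulus: PMA with ionomycin; Replication: tested once; Times: 1 h compound pretreatment, then 16 h stimulation at 37 °C, 5% CO2; Benchmarks: DMSO and 10 µM reference inhibitor; Evaluation: per-plate % inhibition versus controls.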
Htt clearance = mutant huntingtin protein clearance; HeLa Exon1htt(103Q)mCFP, aggregate imaging; zero = plate's median compound well; 0.42% of 47,000 active; inhibition, % at 1.5 µM; AID 853;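 active = inhibition of aggregate fluorescence above about 70%, also judged a hit by eye on the cell image, limit read from the data, passing the limit was not always enough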;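 also: cells exposed to compound for three days before fixation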
Jurkat viability = cytotoxicity toward Jurkat cells. Jurkat E6.1 viability, ATP luminescence, 48 h. inhibition, % at 4 µM. 1.2% of 56,000 active;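 active = inhibition above the mean inhibition of all tested compounds plus 3 SD, cut at about 28% in these data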
Numbers without * were called inactive; / = no result shown.

SMILES	M1 agonist	D1 mod	M1 antagonist	HEK293 NFkB inh	Htt clearance	Jurkat viability
CCOC(=O)CSc1nc(N2CCOCC2)c2c(c1C#N)CC(C)(C)N(C)C2	0.32	/	-0.66	/	/	/
O=C(NCc1ccc(C(F)(F)F)cc1)C1CC(c2c(Cl)cccc2Cl)=NO1 (centres undefined)	/	/	/	/	-21	/
COc1ccc(C2C=C(c3ccc(Br)s3)Nc3ncnn32)cc1OC (centres undefined)	120*	-0.075	-0.0059	21	/	13
COc1ccc(-c2c3c([nH]c(=S)c2C#N)CCC3)cc1	-1.4	/	0.64	/	71*	/
Cn1cc(SCC(=O)NCc2ccc3c(c2)OCO3)c2ccccc21	0.85	/	0.7	8	/	3
N#Cc1c(NC(=O)CSc2ncn[nH]2)sc2c1CCCCC2	-0.2	-4.6*	-0.66	54*	/	19
Cc1nc(C)c2c(=O)cc(-c3ccccc3)[nH]c2n1	-1	1.1	1.7	24	6	54*
O=C1c2ccccc2C(Nc2ccc3c(c2)OCCO3)N1Cc1ccccc1 (centres undefined)	-0.35	/	0.53	12	/	7
COC(=O)CNC(=O)COC(=O)C(Cc1ccccc1)NC(=O)c1ccco1 (centres undefined)	0.1	0.02	2.1	15	-16	-2
O=C(O)CCn1c(C2CCCCC2)nc2ccccc21	-0.25	0.36	0.054	21	/	4
CCN(CC(=O)NC(=O)NC1CCCCC1)Cc1nc2ccccc2c(=O)[nH]1	/	/	/	/	1	/
CCOC(=O)CCc1nc2ccccc2[nH]c1=O	0	0.51	0.063	-9	24	-6
COc1cccc(-c2cc(C(=O)Nc3cc(OC)c(OC)c(OC)c3)no2)c1	2.4*	2.5	-1.2	22	18	67*
O=C(NCc1ccccn1)c1nnc(Cc2ccc(Cl)cc2)o1	-0.33	-0.15	0.32	18	/	-3
CC(C)N(C=O)C1(C(=O)NC2CCCCC2)CCCCC1	1	-3.3*	0.13	6	/	2
COc1ccc2c(C)cc(N3CCOCC3)nc2c1	/	/	/	/	73*	/
CCOc1cc(C(=O)Nc2ccc(S(=O)(=O)Nc3cc(C)on3)cc2)cc(OCC)c1OCC	-3.5*	2.2	1.4	8	24	-4
CCCCSc1nc2c(cnn2-c2ccc(Cl)cc2)c(=O)[nH]1	5.6*	-0.39	0.25	32	6	4
CN(C)S(=O)(=O)c1cccc(C(=O)N2CCc3ccccc32)c1	0.0021	/	1.3*	11	-108	8
Cc1cc(C)c(C)c(/C=C(/C#N)C(N)=S)c1C	/	/	/	/	77*	/
Oc1ccc(N=Cc2ccc(O)c(O)c2)cc1	-0.47	-0.68	0.21	11	/	34*
O=S1(=O)C=C(Sc2nc3cc(Cl)ccc3o2)c2ccccc21	-0.4	-2.3*	0.13	32	-65	99*
Oc1c(CN2CCCCC2)cc(Br)c2cccnc12	-1	0.39	-0.14	19	-10	49*
COC(=O)C1C(=O)CC(C)(O)C(C(=O)OC)C1/C=C/c1ccccc1 (centres undefined)	0.46	-0.12	-0.2	11	-11	-27
Cc1ccc(S(=O)(=O)N2CCN(C(=O)CN3CCc4ccccc4C3)CC2)cc1	-0.0078	-0.15	-1.7	4	20	4
SMILES	M1 agonist	D1 mod	M1 antagonist	HEK293 NFkB inh	Htt clearance	Jurkat viability
Cc1noc(C)c1CSc1nnc2c(C)cc3ccccc3n12	1.7*	0.72	-0.46	-1	-9	0
Cc1c(-n2cc(C(=O)O)c(=O)c3cc(F)c(N4CCCC4)c(F)c32)c(=O)n(-c2ccccc2)n1C	0.55	2.7*	-0.091	23	/	/
CCOC(=O)CSc1nnc(CNC(=O)c2cccs2)n1-c1cc(C)ccc1C	1.3	0.042	-0.65	9	50	-8
CCC(C(=O)Nc1nccs1)(C(F)(F)F)C(F)(F)F	7.4*	/	-0.53	/	20	/
Cc1ccc(-c2cc3c(nn2)-c2ccccc2C3=O)cc1	0.71	-5.7*	-0.24	62*	/	16
O=C(Nc1cnc2ccccc2c1)c1cccnc1	0.22	-3.9	0.51	-9	-329	-8
O=C(Nc1ccc(N2CCCC2=O)cc1)c1cccc(F)c1	-0.96	-2.4	1	-30	50	-3
CC1(C)Cc2ccccc2-c2nnc(SCC(=O)N3CCN(c4ccccc4)CC3)n21	3.3*	-0.91	-0.5	13	20	10
COc1cc(CN2CCN(c3cccc(Cl)c3)CC2)cc(OC)c1OC	-0.23	-2.4	-1.3	21	/	81*
Cc1ccc(Cl)cc1N1CCN(C(=O)C2CCN(c3nnc(-n4cccc4)s3)CC2)CC1	-0.64	-3.1	-0.013	9	/	41*
CN1CCN(c2nc(-c3cccnc3)nc3ccccc23)CC1	0.001	/	-0.014	6	-47	5
Cc1nn(-c2ccccc2)c2sc(C(=O)OCN3C(=O)c4ccccc4C3=O)cc12	4.8	5.3*	0.25	11	/	-8
O=C1N/C(=C\c2ccccc2)c2ccccc21	0.26	-0.23	-0.19	19	-45	81*
CCCN(CCC)CCNC(=O)C1CCCN(S(=O)(=O)c2ccc3c(c2)oc(=O)n3C)C1 (centres undefined)	0.41	-3.1*	-0.65	-5	/	2
CCn1c(Cc2cccc3ccccc23)nnc1SCC(=O)Nc1nccs1	/	/	/	/	51	/
CC(C)(C)NC(=O)Nc1ccccc1C(N)=O	0.16	-4.3*	-1.8	6	22	-10
Cc1ccccc1NC(=O)c1cnc2ccccn2c1=O	-1	-5.8*	0.21	-22	-32	-2
c1ccc(CNc2ncnc3ccccc23)cc1	2.1	/	-1.2	22	/	69*
CCOC(=O)c1c(C)oc2cc3c(C(=O)OCC)c(C)oc3cc12	/	/	/	/	-33	/
COc1cccc(C(=O)O/N=C/c2ccc(Sc3ccc(C)cc3)nc2)c1	/	/	/	/	41	/
COc1ccccc1N1CCN(CC(O)c2ccc3cc[nH]c3c2)CC1 (centres undefined)	-1.4	-2.6*	0.061	14	-15	4
CCOc1ccc(-c2nc(-c3ccccc3)no2)cc1OCC	0.78	-0.026	0.95	-9	/	-10
COc1ccc(C(=O)OCCN2C(=O)c3ccccc3C2=O)cc1OC	0.44	5.7*	0.99	/	/	/
CCN(CC)S(=O)(=O)c1ccc(Cl)c(C(=O)NC)c1	0.21	-5.2*	-0.59	9	36	2
CCOc1ccccc1NC(=O)C1C2C=CC(C2)C1C(=O)O (centres undefined)	/	/	/	/	26	/

Screening results deposited in PubChem BioAssay by several laboratories.
